Test results published in publication PMC7233196 (ACS chemical biology, 2020).

How the values were obtained:
Test in all cases: BRET ratio titration, purified sensor
Assay type in all cases: binding
tVYN-NtΔ (NtYcgRΔ) = conditions: read-out: KD(nM)^a; 3 nM sensor; pH 7.2, 100 mM KCl, 10 mM DTT, 0.1% BSA, 28 °C; Hill fit
In short: (§1)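 Coelenterazine-h substrate (60 μM in HEPES/KCl/300 mM ascorbate, pre-equilibrated ≥30 min at RT) added, 20 μL into 100 μL. Emission read at 460 and 530 nm, 28 °C, every 30 s for 10 min. BRET ratio taken at 2 min.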

tVYN-Nt (NtYcgR) = conditions: read-out: KD(nM)^a; 3 nM sensor; pH 7.2, 100 mM KCl, 10 mM DTT, 0.1% BSA, 28 °C; Hill fit
In short: as §1

VYN-Ec (EcYcgR) = target: T1, VYN-Ec (EcYcgR) (Escherichia coli, UniProt P76010)
T1 sequence (P76010 1-244): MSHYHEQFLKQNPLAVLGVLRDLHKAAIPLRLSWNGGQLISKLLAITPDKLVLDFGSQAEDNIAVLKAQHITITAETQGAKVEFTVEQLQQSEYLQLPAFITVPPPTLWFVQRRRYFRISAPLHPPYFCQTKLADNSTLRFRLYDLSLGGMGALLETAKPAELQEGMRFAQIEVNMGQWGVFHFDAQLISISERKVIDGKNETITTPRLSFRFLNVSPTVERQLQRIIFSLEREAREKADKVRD
In short: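 Coelenterazine-h prepared at 60 μM in HEPES/KCl/300 mM ascorbate (≥30 min RT), then added. Emission at 460 and 530 nm read at 30 s intervals for 10 min, 28 °C; BRET ratio taken 2 min post-substrate.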

Vcp229-Nt (NtYcgR) = conditions: read-out: KD(nM)^a; 3 nM sensor; pH 7.2, 100 mM KCl, 10 mM DTT, 0.1% BSA, 28 °C; Hill fit
In short: as §1

tVYN-Tb (TbYcgR) = conditions: read-out: KD(nM)^a; 3 nM sensor; pH 7.2, 100 mM KCl, 10 mM DTT, 0.1% BSA, 28 °C; Hill fit
In short: as §1

VYN-Tb (TbYcgR) = conditions: read-out: KD(nM)^a; 3 nM sensor; pH 7.2, 100 mM KCl, 10 mM DTT, 0.1% BSA, 28 °C; Hill fit
In short: as §1

Vcp157-Cp (CpYcgR) = conditions: read-out: KD(nM)^a; 3 nM sensor; pH 7.2, 100 mM KCl, 10 mM DTT, 0.1% BSA, 28 °C; Hill fit
In short: as §1

Vcp173-Nt (NtYcgR) = conditions: read-out: KD(nM)^a; 3 nM sensor; pH 7.2, 100 mM KCl, 10 mM DTT, 0.1% BSA, 28 °C; Hill fit
In short: as §1

VYN-Nt (NtYcgR) = conditions: read-out: KD(nM)^a; 3 nM sensor; pH 7.2, 100 mM KCl, 10 mM DTT, 0.1% BSA, 28 °C; Hill fit
In short: as §1

Nc1nc2c(ncn2[C@@H]2O[C@@H]3COP(=O)(O)O[C@H]4[C@@H](O)[C@H](n5cnc6c(=O)[nH]c(N)nc65)O[C@@H]4COP(=O)(O)O[C@H]3[C@H]2O)c(=O)[nH]1 [c-di-GMP]
Kd (tVYN-NtΔ (NtYcgRΔ)): 54 ± 4 nM | Kd (tVYN-Nt (NtYcgR)): 20 ± 1 nM | Kd (VYN-Ec (EcYcgR)): 50 ± 4 nM | Kd (Vcp229-Nt (NtYcgR)): 14 ± 1 nM | Kd (tVYN-Tb (TbYcgR)): 12 ± 1 nM | Kd (VYN-Tb (TbYcgR)): 8 ± 0.4 nM | Kd (Vcp157-Cp (CpYcgR)): 96 ± 6 nM | Kd (Vcp173-Nt (NtYcgR)): 17 ± 4 nM | Kd (VYN-Nt (NtYcgR)): 14 ± 4 nM
